Results published in ChEMBL document CHEMBL4316581, “Efforts in redesigning the antileukemic drug 6-thiopurine: decreasing toxic side effects while maintaining efficacy” (Medchemcomm, 2019).
pIC50, pKi: −log10 of the molar value. One block for each molecule: values may come before it.

Assays:
REH = test: Cytotoxicity against human REH cells assessed as reduction in cell viability […] by Alamar Blue assay; format: functional, cell-based
[1] = target: T1, UDP-glucuronosyltransferase 1A1 (Rattus norvegicus, UniProt Q64550); test: Inhibition of UGT1A in rat hepatocytes preincubated for 2 mins followed by UDPGA addition measured after 45 mins by HPLC analysis; format: ADME, cell-based
T1 sequence (Q64550 whole entry): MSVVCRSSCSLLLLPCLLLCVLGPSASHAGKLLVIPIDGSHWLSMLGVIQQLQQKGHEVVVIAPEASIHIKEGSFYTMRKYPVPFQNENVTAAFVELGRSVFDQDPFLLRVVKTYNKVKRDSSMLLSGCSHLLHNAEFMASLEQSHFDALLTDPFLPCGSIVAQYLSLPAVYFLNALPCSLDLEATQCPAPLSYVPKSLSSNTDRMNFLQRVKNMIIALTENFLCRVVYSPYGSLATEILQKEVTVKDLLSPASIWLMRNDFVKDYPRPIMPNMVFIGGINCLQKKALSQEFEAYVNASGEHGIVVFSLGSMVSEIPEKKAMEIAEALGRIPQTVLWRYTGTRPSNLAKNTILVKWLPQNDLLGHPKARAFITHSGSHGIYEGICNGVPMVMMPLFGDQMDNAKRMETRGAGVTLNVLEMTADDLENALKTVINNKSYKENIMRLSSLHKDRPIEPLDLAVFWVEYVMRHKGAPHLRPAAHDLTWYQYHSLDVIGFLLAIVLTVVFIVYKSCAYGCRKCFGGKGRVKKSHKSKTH
Outline: (§1)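 Rat liver microsomes (100 µg protein/mL) were used, with alamethicin 22 µg/mL, bilirubin 10 µM and MgCl2 0.88 mM in 50 mM potassium phosphate pH 7.4, at 37 °C with shaking under minimal light. Purine or no-purine control was preincubated 2 min before UDPGA (3.5 mM) started the reaction. Reactions were stopped with ice-cold methanol containing 200 mM ascorbic acid and centrifuged. Unconjugated bilirubin and mono- and diglucuronides were quantified by gradient HPLC against bilirubin calibration curves over a 45-min time course.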

[2] = target: T2, UDP-glucose 6-dehydrogenase (Rattus norvegicus, UniProt O70199); test: Inhibition of UDPGDH in rat hepatocytes after 20 to 120 secs by UV/Vis spectrophotometric analysis; format: cell-based
T2 sequence (O70199 whole entry): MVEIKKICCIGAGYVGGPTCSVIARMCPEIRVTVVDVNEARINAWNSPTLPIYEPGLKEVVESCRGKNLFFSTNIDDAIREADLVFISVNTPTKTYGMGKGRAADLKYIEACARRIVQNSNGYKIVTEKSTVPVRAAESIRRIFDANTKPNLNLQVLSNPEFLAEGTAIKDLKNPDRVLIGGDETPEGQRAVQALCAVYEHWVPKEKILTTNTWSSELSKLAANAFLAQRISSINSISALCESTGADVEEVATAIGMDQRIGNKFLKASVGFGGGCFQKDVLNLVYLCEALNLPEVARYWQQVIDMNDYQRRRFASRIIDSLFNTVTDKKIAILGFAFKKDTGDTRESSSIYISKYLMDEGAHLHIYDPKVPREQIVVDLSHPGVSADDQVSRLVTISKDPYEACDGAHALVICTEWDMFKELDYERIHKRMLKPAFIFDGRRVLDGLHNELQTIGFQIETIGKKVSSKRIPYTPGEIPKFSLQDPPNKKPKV
Outline: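 Purified UDPGDH (0.1 unit/mL) was assayed spectrophotometrically at 340 nm and 25 °C in 150 mM Gly-Gly with saturating 3 mM NAD+. UDPG was varied (0.1, 0.05, 0.025, 0.02 mM) at several inhibitor concentrations. After 2 min thermal equilibration, the initial absorbance-versus-time rate was recorded. Runs were in triplicate; averaged slopes were plotted to derive inhibition values.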

[3] = target: T1, UDP-glucuronosyltransferase 1A1; test: Inhibition of UGT1A in rat hepatocytes assessed as decrease in bilirubin diglucuronide level at 10 uM after 45 mins in presence of UDPGA by HPLC analysis; format: ADME, cell-based; conditions: 0.75 h; outline: as §1
[4] = target: T3, UGT1A (UDP-glucuronosyltransferase 1A1) (Rattus norvegicus, UniProt Q64550); test: Inhibition of UGT1A in rat hepatocytes assessed as decrease in bilirubin monoglucuronide level at 10 uM preincubated for 2 mins followed by UDPGA addition measured after 45 mins by HPLC analysis relative to control; format: ADME, cell-based; conditions: probe bilirubin (readout: bilirubin monoglucuronide level); outline: as §1
T3 sequence (Q64550 whole entry): T1 sequence (Q64550 whole entry)

[5] = target: T3, UGT1A (UDP-glucuronosyltransferase 1A1); test: Inhibition of UGT1A in rat hepatocytes assessed as decrease in bilirubin diglucuronide level at 10 uM preincubated for 2 mins followed by UDPGA addition measured after 45 mins by HPLC analysis relative to control; format: ADME, cell-based; conditions: probe bilirubin (readout: bilirubin diglucuronide level); outline: as §1
[6] = target: T1, UDP-glucuronosyltransferase 1A1; test: Inhibition of UGT1A in rat hepatocytes assessed as decrease in bilirubin monoglucuronide level at 10 uM after 45 mins in presence of UDPGA by HPLC analysis; format: ADME, cell-based; conditions: 0.75 h; outline: as §1
[7] = target: T2, UDP-glucose 6-dehydrogenase; test: Inhibition of UDPGDH in rat hepatocytes assessed as decrease in bilirubin diglucuronide level at 10 uM after 45 mins in presence of UDPGA by HPLC analysis; format: cell-based; conditions: 0.75 h; outline: as §1
[8] = target: T2, UDP-glucose 6-dehydrogenase; test: Inhibition of UDPGDH in rat hepatocytes assessed as decrease in bilirubin diglucuronide level at 10 uM preincubated for 2 mins followed by UDPGA addition measured after 45 mins in presence of regorafenib by HPLC analysis; format: cell-based; conditions: 0.75 h
[9] = target: T2, UDP-glucose 6-dehydrogenase; test: Inhibition of UDPGDH in rat hepatocytes assessed as decrease in bilirubin diglucuronide level at 5 to 10 uM preincubated for 2 mins followed by UDPGA addition measured after 45 mins by HPLC analysis; format: cell-based; conditions: 0.75 h; outline: as §1
[10] = target: T1, UDP-glucuronosyltransferase 1A1; test: Inhibition of UGT1A in rat hepatocytes assessed as increase in unconjugated bilirubin level at 75 uM preincubated for 2 mins followed by UDPGA addition measured after 45 mins by HPLC analysis; format: ADME, cell-based; conditions: 0.75 h; outline: as §1
[11] = target: T1, UDP-glucuronosyltransferase 1A1; test: Inhibition of UGT1A in rat hepatocytes assessed as decrease in bilirubin monoglucuronide level at 75 uM preincubated for 2 mins followed by UDPGA addition measured after 45 mins by HPLC analysis; format: ADME, cell-based; conditions: 0.75 h; outline: as §1
[12] = target: T1, UDP-glucuronosyltransferase 1A1; test: Inhibition of UGT1A in rat hepatocytes assessed as decrease in bilirubin diglucuronide level at 75 uM preincubated for 2 mins followed by UDPGA addition measured after 45 mins by HPLC analysis; format: ADME, cell-based; conditions: 0.75 h; outline: as §1
[13] = target: T2, UDP-glucose 6-dehydrogenase; test: Inhibition of UDPGDH in rat hepatocytes assessed as decrease in bilirubin monoglucuronide level at 10 uM preincubated for 2 mins followed by UDPGA addition measured after 45 mins in presence of regorafenib by HPLC analysis; format: cell-based; conditions: 0.75 h
[14] = target: T2, UDP-glucose 6-dehydrogenase; test: Inhibition of UDPGDH in rat hepatocytes assessed as increase in unconjugated bilirubin level at 10 uM preincubated for 2 mins followed by UDPGA addition measured after 45 mins by HPLC analysis relative to control; format: cell-based; design: scale not given: the % may be the effect or the level left; conditions: 0.75 h; outline: as §1
[15] = target: T2, UDP-glucose 6-dehydrogenase; test: Inhibition of UDPGDH in rat hepatocytes assessed as increase in unconjugated bilirubin level at 5 uM preincubated for 2 mins followed by UDPGA addition measured after 45 mins by HPLC analysis relative to control; format: cell-based; design: scale not given: the % may be the effect or the level left; conditions: 0.75 h; outline: as §1
[16] = target: T4, UDPGDH (UDP-glucose 6-dehydrogenase) (Rattus norvegicus, UniProt O70199); test: Inhibition of UDPGDH in rat hepatocytes assessed as decrease in bilirubin monoglucuronide level at 10 uM preincubated for 2 mins followed by UDPGA addition measured after 45 mins by HPLC analysis relative to control; format: cell-based; conditions: probe bilirubin (readout: bilirubin monoglucuronide level); outline: as §1
T4 sequence (O70199 whole entry): T2 sequence (O70199 whole entry)

[17] = target: T4, UDPGDH (UDP-glucose 6-dehydrogenase); test: Inhibition of UDPGDH in rat hepatocytes assessed as decrease in bilirubin diglucuronide level at 10 uM preincubated for 2 mins followed by UDPGA addition measured after 45 mins by HPLC analysis relative to control; format: cell-based; conditions: probe bilirubin (readout: bilirubin diglucuronide level); outline: as §1
[18] = target: T4, UDPGDH (UDP-glucose 6-dehydrogenase); test: Inhibition of UDPGDH in rat hepatocytes assessed as decrease in bilirubin monoglucuronide level at 5 uM preincubated for 2 mins followed by UDPGA addition measured after 45 mins by HPLC analysis relative to control; format: cell-based; conditions: probe bilirubin (readout: bilirubin monoglucuronide level); outline: as §1
[19] = target: T4, UDPGDH (UDP-glucose 6-dehydrogenase); test: Inhibition of UDPGDH in rat hepatocytes assessed as decrease in bilirubin diglucuronide level at 5 uM preincubated for 2 mins followed by UDPGA addition measured after 45 mins by HPLC analysis relative to control; format: cell-based; conditions: probe bilirubin (readout: bilirubin diglucuronide level); outline: as §1
[20] = target: T4, UDPGDH (UDP-glucose 6-dehydrogenase); test: Inhibition of UDPGDH in rat hepatocytes assessed as decrease in bilirubin diglucuronide level at 50 uM preincubated for 2 mins followed by UDPGA addition measured after 45 mins by HPLC analysis relative to control; format: cell-based; conditions: probe bilirubin (readout: bilirubin diglucuronide level); outline: as §1
[21] = target: T4, UDPGDH (UDP-glucose 6-dehydrogenase); test: Inhibition of UDPGDH in rat hepatocytes assessed as decrease in bilirubin diglucuronide level at 25 uM preincubated for 2 mins followed by UDPGA addition measured after 45 mins by HPLC analysis relative to control; format: cell-based; conditions: probe bilirubin (readout: bilirubin diglucuronide level); outline: as §1
[22] = target: T4, UDPGDH (UDP-glucose 6-dehydrogenase); test: Inhibition of UDPGDH in rat hepatocytes assessed as decrease in bilirubin monoglucuronide level at 50 uM preincubated for 2 mins followed by UDPGA addition measured after 45 mins by HPLC analysis relative to control; format: cell-based; conditions: probe bilirubin (readout: bilirubin monoglucuronide level); outline: as §1
[23] = target: T4, UDPGDH (UDP-glucose 6-dehydrogenase); test: Inhibition of UDPGDH in rat hepatocytes assessed as decrease in bilirubin monoglucuronide level at 25 uM preincubated for 2 mins followed by UDPGA addition measured after 45 mins by HPLC analysis relative to control; format: cell-based; conditions: probe bilirubin (readout: bilirubin monoglucuronide level); outline: as §1
[24] = target: T4, UDPGDH (UDP-glucose 6-dehydrogenase); test: Inhibition of UDPGDH in rat hepatocytes assessed as increase in unconjugated bilirubin level at 25 uM preincubated for 2 mins followed by UDPGA addition measured after 45 mins by HPLC analysis relative to control; format: cell-based; conditions: probe bilirubin (readout: unconjugated bilirubin level); outline: as §1

Structure (SMILES): COc1cccc2c1C(=O)c1c(O)c3c(c(O)c1C2=O)C[C@@](O)(C(=O)CO)C[C@@H]3O[C@H]1C[C@H](N)[C@H](O)[C@H](C)O1 [DOXORUBICIN]
- pIC50 (REH): 6.55

Structure (SMILES): O=c1[nH]c(=S)c2nc[nH]c2[nH]1
- pKi [1]: < 4.00
- pKi [2]: 4.27
- pIC50 (REH): < 5.00

Structure (SMILES): CNC(=O)c1cc(Oc2ccc(NC(=O)Nc3ccc(Cl)c(C(F)(F)F)c3)c(F)c2)ccn1 [REGORAFENIB]
- inhibition (INH) [3]: Active
- inhibition at 0.75 h, 10 µM [4]: 89%
- inhibition at 0.75 h, 10 µM [5]: 96%
- inhibition (INH) [6]: Active

Structure (SMILES): O=c1[nH]c(=S)c2[nH]c(=O)[nH]c2[nH]1
- inhibition (INH) [7]: Not Active
- pKi [1]: < 4.00
- inhibition (INH) [8]: Active
- inhibition (INH) [9]: Active
- pKi [2]: 5.15
- inhibition (INH) [10]: Not Active
- inhibition (INH) [11]: Not Active
- inhibition (INH) [12]: Not Active
- pIC50 (REH): < 5.00
- inhibition (INH) [13]: Active
- Activity [14]: 42%
- Activity [15]: 31%
- inhibition at 0.75 h, 10 µM [16]: 81%
- inhibition at 0.75 h, 10 µM [17]: 86%
- inhibition at 0.75 h, 5 µM [18]: 71%
- inhibition at 0.75 h, 5 µM [19]: 76%

Continued, in another order:

- pKi [2]: 3.67
Structure (SMILES): Fc1nc2c(S)ncnc2[nH]1
- pIC50 (REH): 5.33

- pKi [1]: < 4.00
- pKi [2]: 4.85
Structure (SMILES): Oc1nc2c(S)ncnc2[nH]1
- pIC50 (REH): 5.00

- pKi [2]: 3.72
Structure (SMILES): Sc1ncnc2[nH]c(Br)nc12
- pIC50 (REH): 5.02

- inhibition at 0.75 h, 50 µM [20]: 26%
- pKi [1]: < 4.00
- inhibition (INH) [9]: Active
- pKi [2]: 3.54
- inhibition (INH) [10]: Not Active
- inhibition at 0.75 h, 25 µM [21]: 12%
- inhibition (INH) [11]: Not Active
- inhibition (INH) [12]: Not Active
- inhibition at 0.75 h, 50 µM [22]: 28%
- inhibition at 0.75 h, 25 µM [23]: 19%
- inhibition at 0.75 h, 25 µM [24]: 19%
Structure (SMILES): Sc1ncnc2nc[nH]c12 [MERCAPTOPURINE ANHYDROUS]
- pIC50 (REH): 5.53

- pKi [2]: 3.79
Structure (SMILES): Sc1ncnc2[nH]c(Cl)nc12
- pIC50 (REH): 5.40
